From ChEMBL document CHEMBL4007487, “Discovery of Novel Pyridone-Conjugated Monosulfactams as Potent and Broad-Spectrum Antibiotics for Multidrug-Resistant Gram-Negative Infections” (J Med Chem, 2017)
Converted amounts (≈) assume the structure as drawn.

Key:
Escherichia coli [1] = experiment: In vivo antibacterial activity against Escherichia coli isolate 210737 infected in Kunming mouse systemic infection model assessed as increase in mouse survival administered subcutaneously 0.5 to 4 hrs post infection measured after 48 hrs by Bliss method; format: functional; conditions: isolate 210737, sc
Method in brief: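 Kunming mice, half male and half female, 18–22 g, 5 per group. Lethal systemic infection by intraperitoneal injection of 0.5 mL clinical E. coli 210737 inoculum at 5×10^4 CFU/mL. Given subcutaneously twice, at 0.5 and 4.0 h post-infection, at doses of 0.625 to 20 mg/kg.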

in vivo [2] = conditions: Sprague-Dawley, rat, iv, 1 mg/kg
Pseudomonas aeruginosa = experiment: Antibacterial activity against extended spectrum beta-lactamase IMP-4 producing multidrug resistant Pseudomonas aeruginosa clinical isolates after 18 hrs by broth microdilution method; format: functional
Escherichia coli [3] = experiment: Antibacterial activity against Escherichia coli isolate 210737 after 18 hrs by broth microdilution method; format: functional; conditions: isolate 210737, 18 h
Method in brief: (§1)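 CLSI broth microdilution in Mueller-Hinton broth with 16 mg/L 2,2'-bipyridyl added. Compounds were dissolved in DMSO, or in water for meropenem and ceftizoxime sodium, then serially diluted in growth medium.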

[4] = Drug degradation in human plasma at 10 uM after 4 hrs by LC-MS/MS analysis; format: ADME, cell-free; conditions: read-out: Drug degradation
Method in brief: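 Human plasma containing compound (10 μM, n = 4) was incubated for 4 h at 37 °C under 5% CO2. Concentrations at T0 and at 4 h were measured by LC–MS/MS, and degradation was expressed as a percentage relative to the T0 average.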

Klebsiella pneumoniae [5] = experiment: In vivo antibacterial activity against multidrug resistant Klebsiella pneumoniae isolate 212232 infected in Kunming mouse systemic infection model assessed as increase in mouse survival administered subcutaneously 0.5 to 4 hrs post infection measured after 48 hrs by Bliss method; format: functional; conditions: isolate 212232, sc
Method in brief: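 Kunming mice, half male and half female, 18–22 g, 5 per group. Infected intraperitoneally with 0.5 mL of MDR clinical K. pneumoniae 212232 at 3×10^6 CFU/mL. Subcutaneous doses of 3.125, 6.25, 12.5, 25, 50 and 100 mg/kg were given at 0.5 and 4.0 h post-infection.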

Acinetobacter baumannii = experiment: Antibacterial activity against extended spectrum beta-lactamase OXA-23 producing multidrug resistant Acinetobacter baumannii clinical isolates after 18 hrs by broth microdilution method; format: functional
Klebsiella pneumoniae [6] = experiment: In vivo antibacterial activity against multidrug resistant Klebsiella pneumoniae isolate 212232 infected in Kunming mouse systemic infection model assessed as increase in mouse survival at 100 mg/kg, sc administered 0.5 to 4 hrs post infection measured after 48 hrs by Bliss method; format: functional; conditions: isolate 212232, sc
Method in brief: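 Lethal intraperitoneal infection of Kunming mice (mixed sex, 18–22 g, 5 per group) with 0.5 mL MDR K. pneumoniae 212232 at 3×10^6 CFU/mL. The 100 mg/kg dose was given subcutaneously at 0.5 and 4.0 h post-infection. Read-out is the percentage of mice surviving at 48 h after treatment.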

Klebsiella pneumoniae [7] = experiment: Antibacterial activity against extended spectrum beta-lactamase KPC-2 producing multidrug resistant Klebsiella pneumoniae clinical isolates after 18 hrs by broth microdilution method; format: functional
[8] = Volume of distribution in steady state in Sprague-Dawley rat at 1 mg/kg, iv measured up to 180 mins by LC-MS/MS analysis; format: ADME, organism-based; conditions: in vivo, read-out: Vdss
Method in brief: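 Male Sprague-Dawley rats (200–220 g, n = 3 per group) received 1.0 mg/kg iv in water. Blood was taken from the retrobulbar vein at 2, 5, 15, 30, 45, 60, 90 and 180 min. Plasma was quantified by LC–MS/MS, and parameters were derived by noncompartmental analysis of mean plasma concentrations.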

Plasma = experiment: Fraction unbound in human plasma at 10 uM after 4 hrs by LC-MS/MS based rapid equilibrium dialysis method; format: ADME, cell-free
Method in brief: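 Human plasma spiked at 10 μM was dialysed against buffer in a rapid equilibrium dialysis device for 4 h at 37 °C under 5% CO2 (n = 4). Both sides were quantified by LC–MS/MS. Fraction unbound was taken as the buffer concentration divided by the total plasma-side concentration.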

Klebsiella pneumoniae [9] = experiment: Antibacterial activity against Klebsiella pneumoniae isolate 212232 after 18 hrs by broth microdilution method; format: functional; conditions: isolate 212232, 18 h; method in brief: as §1
Escherichia coli [10] = experiment: Antibacterial activity against extended spectrum beta-lactamases producing Escherichia coli clinical isolates after 18 hrs by broth microdilution method; format: functional
[11] = Clearance in Sprague-Dawley rat at 1 mg/kg, iv measured up to 180 mins by LC-MS/MS analysis; conditions: in vivo
in vivo [12] = conditions: Sprague-Dawley, rat, iv, 1 mg/kg; remark: listed apart in the source
[13] = Klebsiella pneumoniae, 18 h, read-out: MIC

| SMILES | ED50 (Escherichia coli [1]) [mg/kg] | AUC(0-t) at 3 h (in vivo [2]) [ng·h/mL] | MIC (Pseudomonas aeruginosa) [µg/mL] | MIC (Escherichia coli [3]) [µg/mL] | metabolised at 4 h, 10 µM [4] [%] | ED50 (Klebsiella pneumoniae [5]) [mg/kg] | MIC (Acinetobacter baumannii) [µg/mL] | survival at 100 mg/kg (Klebsiella pneumoniae [6]) [%] | MIC (Klebsiella pneumoniae [7]; [13]) [µg/mL] | Vd [8] [L/kg] | Fu (Plasma) [%] | MIC (Klebsiella pneumoniae [9]) [µg/mL] | MIC (Escherichia coli [10]) [µg/mL] | clearance at 3 h [11] [mL/min/kg] | half-life (in vivo [12]) [min] | MIC (Klebsiella pneumoniae [7]) [µg/mL] |
| --- | --- | --- | --- | --- | --- | --- | --- | --- | --- | --- | --- | --- | --- | --- | --- | --- |
| CC1(C)[C@H](NC(=O)/C(=N\OCc2cc(=O)c(O)cn2O)c2csc(N)n2)C(=O)N1OS(=O)(=O)O | 4.19 | 1710 | 1 to 4 (≈ 1.93 to 7.71 µM) | 0.25 (≈ 0.482 µM) | 12 | > 100 | 0.5 to 64 (≈ 0.964 to 123 µM) | 40 | 0.25 to 64 (≈ 0.482 to 123 µM) | 0.14 | 47 | 0.25 (≈ 0.482 µM) | 0.25 to 1 (≈ 0.482 to 1.93 µM) | – | – | – |
| CC(C)[C@H](O/N=C(\C(=O)N[C@@H]1C(=O)N(OS(=O)(=O)O)C1(C)C)c1nsc(N)n1)c1cc(=O)c(O)cn1O | – | – | 1 to 2 (≈ 1.78 to 3.56 µM) | – | 16 | – | 1 to 4 (≈ 1.78 to 7.12 µM) | – | 1 to 4 (≈ 1.78 to 7.12 µM) | – | 27 | – | 0.5 to 2 (≈ 0.89 to 3.56 µM) | – | – | – |
| COCC(O/N=C(\C(=O)N[C@@H]1C(=O)N(OS(=O)(=O)O)C1(C)C)c1csc(N)n1)c1cc(=O)c(O)cn1O (some centres not stated) | – | – | 1 to 4 (≈ 1.78 to 7.11 µM) | – | 57 | – | 0.125 to 1 (≈ 0.222 to 1.78 µM) | – | 0.06 to 2 (≈ 0.107 to 3.56 µM) | – | 67 | – | – | – | – | – |
| CC(C)C(O/N=C(\C(=O)N[C@@H]1C(=O)N(OS(=O)(=O)O)C1(C)C)c1nc(N)sc1Cl)c1cc(=O)c(O)cn1O (some centres not stated) | 6.94 | 634 | 0.25 to 8 (≈ 0.42 to 13.4 µM) | 1 (≈ 1.68 µM) | 22 | – | 0.06 to 2 (≈ 0.101 to 3.36 µM) | – | 0.06 to 0.5 (≈ 0.101 to 0.84 µM) | 1.41 | 23 | 0.06 (≈ 0.101 µM) | 0.06 to 1 (≈ 0.101 to 1.68 µM) | 26.9 | 90 | – |
| CCC(O/N=C(\C(=O)N[C@@H]1C(=O)N(OS(=O)(=O)O)C1(C)C)c1csc(N)n1)c1cc(=O)c(O)cn1O (some centres not stated) | – | – | 0.125 to 4 (≈ 0.229 to 7.32 µM) | – | 27 | – | 0.25 to 2 (≈ 0.457 to 3.66 µM) | – | – | – | 35 | – | 0.25 to 2 (≈ 0.457 to 3.66 µM) | – | – | >0.03 to 64 |
| CC1(C)[C@H](NC(=O)/C(=N\OC(CS(C)(=O)=O)c2cc(=O)c(O)cn2O)c2csc(N)n2)C(=O)N1OS(=O)(=O)O (some centres not stated) | 5.32 | 1890 | 1 to 32 (≈ 1.64 to 52.4 µM) | 0.06 (≈ 0.0983 µM) | 34 | – | 0.25 to 2 (≈ 0.409 to 3.28 µM) | – | 0.06 to 2 (≈ 0.0983 to 3.28 µM) | 0.21 | 64 | 0.06 (≈ 0.0983 µM) | – | 9.3 | 19.8 | – |
| CNC(=O)C(O/N=C(\C(=O)N[C@@H]1C(=O)N(OS(=O)(=O)O)C1(C)C)c1csc(N)n1)c1cc(=O)c(O)cn1O (some centres not stated) | – | – | 4 (≈ 6.95 µM) | – | 36 | – | 0.25 to 1 (≈ 0.434 to 1.74 µM) | – | 0.25 to 2 (≈ 0.434 to 3.48 µM) | – | 69 | – | 0.06 to 4 (≈ 0.104 to 6.95 µM) | – | – | – |
| CC1(C)[C@H](NC(=O)/C(=N\OC(c2cc(=O)c(O)cn2O)C2CC2)c2csc(N)n2)C(=O)N1OS(=O)(=O)O (some centres not stated) | – | – | 0.25 to 4 (≈ 0.448 to 7.16 µM) | – | 24 | – | 0.5 to 2 (≈ 0.895 to 3.58 µM) | – | – | – | 39 | – | 0.06 to 4 (≈ 0.107 to 7.16 µM) | – | – | 0.06 to 64 |
